Unmarked numbers belong to inactive results. Active and inactive are the calls of the source.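 How the source made its calls: active means growth inhibition above 25% in both replicates, a cutoff set 3 SD above the mean; inconclusive means above 25% in only one replicate; inactive means the rest.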
experiment: OD615 S. cerevisiae growth inhibition, permissive medium, pilot counter-assay, permissive growth control for S. cerevisiae lifespan shortening project (AID 705); settings: OD615, 24 h, at 10 µM, hits give high values
In short: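 System: Engineered DeaD yeast | Buffer or medium: SC raffinose/galactose permissive medium | Doses: 10 µM single dose, 0.25% DMSO | Times: 24 h exposure, 30 °C | Measured by: OD615 turbidity read | Read-out: Yeast growth inhibition indicated by reduced 24 h OD615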

| Structure (SMILES) | growth inhibition |
| --- | --- |
| Cc1ccc(S(=O)(=O)Cc2ccc(C(=O)N3CCN(c4ccccn4)CC3)o2)cc1 | -6.39% |
| CCOC(=O)C1CCN(C(=O)CN(c2ccc(OC)c(OC)c2)S(=O)(=O)c2ccccc2)CC1 | -2.99% |
| CCc1cc(C(=O)COc2ccccc2F)c(O)cc1O | -11.9% |
| O=C(Cn1cc2c(n1)CCCC2)NCC1CCCO1 (stereo unspecified) | -2.07% |
| COC(=O)C(C(=O)OC)=C(/C=C/N(C)C)N(C)C | -16.7% |
| CCCS(=O)(=O)c1nc(S(=O)(=O)c2ccc(C)cc2)c(N2CCCC2)s1 | -0.655% |
| COc1cccc(CNC(=O)CCS(=O)(=O)c2cccc3nonc23)c1 | -13.5% |
| N#CC1=C(O)CCCn2c1nc1ccccc1c2=O | -3.3% |
| COc1cc(S(=O)(=O)NCc2ccc3c(c2)OCO3)ccc1Cl | -10.5% |
| Cc1nc2sc(C(c3ccccc3)N3CCN(CCO)CC3)c(O)n2n1 (stereo unspecified) | -5.65% |
| CC1=CC(C)(C)N(C(=O)CSc2nccn2C)c2cc(C)ccc21 | -12.3% |
| c1ccc(-c2nnc(-c3ccccn3)nn2)nc1 | 34.5% (active) |
| CC1=C(C(=O)N(C)C)C(c2cccc(Cl)c2)NC(=O)N1 (stereo unspecified) | -2.44% |
| COc1ccc(S(=O)(=O)N2CCN(C)CC2)cc1Br | -1.05% |
| CC1(C)Cc2c(C#N)c(NCCCO)nc(-c3ccccc3)c2CO1 | -7.54% |
| O=C(O)c1ccc(NC(=O)C2C3CCC(C3)C2C(=O)O)cc1 (stereo unspecified) | 7% |

Source: PubChem BioAssay
